High-throughput results from PubChem.
Hits are enriched below; roughly 9.6% of the tested compounds scored in any of these assays.
PTEN del growth – growth suppression of PTEN-null HCT116, primary screen, cell-based, CellTiter-Glo; viability, % at 10 µM; actives 1.2% (n = 140,000); HCT116 PTEN-null viability, 60 h; active compounds read low;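 active = viability at or below a set limit, 4 SD under the median of all tested compounds, cut at about 3.7% in these data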;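 note: PTEN knockout HCT116 line with beta catenin targeted HCT116 as companion control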
HCT116 bCat-KO – primary screen for growth suppressors in beta-catenin knockout HCT116 cells (colon tumor, human); HCT116 beta-catenin knockout viability, CellTiter-Glo, 60 h; active compounds read low; viability, % at 10 µM; actives 1.5% (n = 140,000);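 active = viability at or under a set limit, the compound median less 4 SD, cut at about 6% in these data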;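 note: 0% = Hyamine 1622 control at 20 µM and 100% = untreated cell control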
PMI act – activators of human PMI, primary screen, biochemical, fluorescence intensity, near-Km mannose 6-phosphate; actives 0.005% (n = 190,000); purified human PMI, coupled resazurin fluorescence, 20 min; active compounds read high; 1 = vehicle control, 0 substrate-free wells; activation factor at 20 µM;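 active = activation factor of 2 or more at 20 µM, relative to plate controls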
Target sequence (P34949 whole entry, looked up): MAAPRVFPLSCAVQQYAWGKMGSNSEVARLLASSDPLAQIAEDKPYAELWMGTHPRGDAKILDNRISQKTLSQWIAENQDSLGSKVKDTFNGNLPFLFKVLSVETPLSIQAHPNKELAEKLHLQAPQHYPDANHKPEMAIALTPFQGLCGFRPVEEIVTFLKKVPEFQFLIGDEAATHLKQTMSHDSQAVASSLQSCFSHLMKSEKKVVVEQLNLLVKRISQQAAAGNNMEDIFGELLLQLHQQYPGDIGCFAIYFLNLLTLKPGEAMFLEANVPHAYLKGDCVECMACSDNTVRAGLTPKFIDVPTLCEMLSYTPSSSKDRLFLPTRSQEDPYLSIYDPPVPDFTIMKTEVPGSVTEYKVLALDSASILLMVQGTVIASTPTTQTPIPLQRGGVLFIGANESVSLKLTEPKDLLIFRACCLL
PMI act hi M6P – human PMI activators, high substrate, primary screen, biochemical, fluorescence intensity, near-saturating mannose 6-phosphate; Mannose-6-phosphate isomerase (Homo sapiens), P34949; actives 0.34% (n = 190,000); activation factor at 20 µM; coupled PMI enzyme assay, resazurin fluorescence, 20 min; active compounds read high; 1 = untreated enzyme, 0 = substrate-free blank;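 active = activation factor of 2 or more at 20 µM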
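Material: human phosphomannose isomerase with PGI, G6PDH, diaphorase coupling enzymes. Quantity: 15 ng/mL PMI. Medium: HEPES pH 7.4 buffer with MgCl2 and Tween-20. Reagent: Near-saturating mannose-6-phosphate, 1.0 mM. Compound: 20 µM single dose. Times: enzyme reaction with compound 20 min at room temperature. Detection: resorufin fluorescence at Ex 544/Em 590 nm.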
L major viab – Leishmania major promastigote growth inhibition, primary screen; AID 1063, 2008; Leishmania major promastigotes, resazurin fluorescence viability; inhibition, % at 10 µM; actives 9% (n = 200,000); in the data active = inhibition above about 50%;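 note: promastigotes grown with compound for 44 hours at 28 °C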
Numbers without * were called inactive; / = no result given.

SMILES | PTEN del growth | HCT116 bCat-KO | PMI act | PMI act hi M6P | L major viab
Cc1cc(S(=O)(=O)Nc2cc(C)c(O)c(C)c2)c(C)s1 | 2.1* | 1.9* | 1 | 1.1 | 100*
CCC(=O)N1CCN(c2ccc(NC(=O)c3cc4ccccc4o3)cc2Cl)CC1 | 3.1* | 2.5* | 0.8 | 0.9 | 37
COc1ccc(CCn2cnc(=O)c(C#N)c2C)cc1OC | / | / | 1 | 1 | -4
COC(=O)c1ccc(NC(=S)NC2CC3CCC2C3)cc1 (stereo unspecified) | 86 | 88 | 0.9 | 1.1 | 73*
Cc1ccc2nc(NCc3ccccc3)[nH]c2c1 | 21 | 19 | 1.1 | 1.1 | 65*
COc1ccccc1N1CCN(C(=O)CCN2C(=O)c3cccc4cccc(c34)C2=O)CC1 | / | / | 1 | 1 | -4
CC(C)N(C)S(=O)(=O)c1ccc(Cl)c(C(=O)O)c1 | / | / | 1.2 | 1.1 | -4
COc1ccc(C2CC(C)(c3ccc(OC)cc3OC)Nc3ccccc3N2)c(OC)c1 (stereo unspecified) | / | / | 0.7 | 0.7 | 62*
COc1ccc(-c2nc(-c3ccccn3)ncc2S(C)(=O)=O)cc1 | / | / | 1 | 1.1 | -6
O=C(N/N=C\c1c(O)ccc2ccccc12)c1ccc(Cn2cccn2)o1 | 5 | 5.6* | 1.1 | 1.1 | 98*
CC(NC(=O)c1cn(C(C)c2ccccc2F)nn1)c1ccncc1 (stereo unspecified) | / | / | 1.1 | 1.1 | -2
CC1CCc2c(sc3ncnc(N4CCN(S(=O)(=O)c5cccc6nonc56)CC4)c23)C1 (stereo unspecified) | / | / | / | / | 14
O=C(NC1CCCC1)c1ccc(CNc2c(N3CCOCC3)c(=O)c2=O)cc1 | 92 | 81 | 1.1 | 1.1 | -6
CCOC(=O)C1(CCc2ccccc2)CCN(Cc2ccccn2)CC1 | / | / | 0.9 | 0.9 | 4
COc1ccc2c(CC(=O)NC3CCCc4ccccc43)coc2c1 (stereo unspecified) | 96 | 88 | 0.8 | 0.9 | 6
COc1ccc(Cn2nnnc2C(C(C)C)N(Cc2ccco2)Cc2cccs2)cc1 (stereo unspecified) | 60 | 65 | 0.9 | 1 | 77*
Cc1nc(C)c(/C(O)=C/c2nc3ccccc3oc2=O)s1 | 63 | 59 | 1.1 | 1 | 76*
O=C(O)C1=C(OCc2ccc(F)c(F)c2)C(=O)NCC1 | / | / | 1 | 1 | -9
COc1ccc(C2=NN(C(=O)CN3CCCCC3)C(c3ccc(C)cc3)C2)cc1 (stereo unspecified) | / | / | 1 | 1 | 73*
Cc1ccc2nc(/C(C#N)=C\c3ccc([N+](=O)[O-])o3)[nH]c2c1 | 1.5* | 1.9* | 0.9 | 0.8 | 100*
COC(CN(C(=O)CCl)C(C(=O)NC1CCCC(C)C1C)c1ccc(C)cc1)OC (stereo unspecified) | 99 | 89 | 1.2 | 1.2 | 100*
NC(=O)C1CCN(c2ncc(C(F)(F)F)cc2Cl)CC1 | / | / | 1.1 | 1.1 | -5
Cc1ccc(-n2[nH]c(C)c(/C=N/NC(=O)c3ccc([N+](=O)[O-])cc3)c2=O)c(C)c1 | / | / | 1.1 | 1.3 | 1
CCOC(=O)C(NC(C)=O)C(OC(C)=O)c1cccc([N+](=O)[O-])c1 (stereo unspecified) | 104 | 105 | 0.9 | 0.9 | -5
O=C(Cn1c(=O)sc2ccccc21)Nc1ccc(S(=O)(=O)N2CCCC2)cc1 | 86 | 87 | 0.8 | 0.8 | 80*
SMILES | PTEN del growth | HCT116 bCat-KO | PMI act | PMI act hi M6P | L major viab
Oc1cccc(C=NCc2ccccc2)c1O | 75 | 59 | 0.5 | 0.5 | -6
CCN(CC)S(=O)(=O)c1ccc(C)c(NC(=S)N2CCN(C/C=C/c3ccccc3)CC2)c1 | / | / | 0.9 | 0.9 | 60*
O=C(NC1CCN(C(=S)NCCc2ccccc2)CC1)C1CCCCC1 | / | / | 1.1 | 1.1 | -3
CCC(C)NC(=O)/C=C1\Sc2ccccc2NC1=O (stereo unspecified) | 86 | 89 | 0.9 | 0.9 | 2
COc1ccc(/C=C2\SC(=O)N(CCNC(=O)CCS(=O)(=O)c3ccc(C)cc3)C2=O)cc1 | 74 | 63 | 0.9 | 1 | 10
CNC(=O)/C(C#N)=C/c1c(N(Cc2ccccc2)Cc2ccccc2)nc2c(C)cccn2c1=O | 52 | 50 | 0.9 | 1 | 72*
Cc1cc(N2CCCC2)nc2ccc(NC(=S)NC(C)C)cc12 | / | / | 1 | 0.6 | 99*
CS(=O)(=O)N(CC(=O)Nc1ccccc1Sc1ccccc1)c1ccc(F)cc1 | 71 | 65 | 0.8 | 0.8 | 76*
CC(C)(C)n1cc(S(=O)(=O)c2ccccc2)[nH]c1=O | / | / | 1 | 1 | -1
Clc1ccc(-c2csc(N3CCOCC3)n2)cc1 | / | / | 0.9 | 1 | -8
COc1ccccc1OCCCCNC(C)(C)C | 94 | 100 | 1.1 | 1.1 | 5
C(=N\Nc1nc2ccccc2[nH]1)/c1ccccc1 | / | / | / | / | 47
COc1ccc(NS(=O)(=O)c2cc(NC(=O)/C=C/c3cc(OC)ccc3OC)ccc2N2CCCCC2)cc1 | 93 | 94 | 1 | 1 | 92*
COc1cc(CNCCc2ccc(S(N)(=O)=O)cc2)ccc1OCc1ccc(Cl)cc1 | 0.6* | 0.6* | 1 | 1.1 | 100*
O=C(CC(Nc1ccc(F)cc1)c1ccccc1)c1ccccc1 (stereo unspecified) | 3.4* | 8 | 0.8 | 0.9 | 27
CCN(CC)CCOc1nc(C)nc2c1oc1ccccc12 | 98 | 91 | 1 | 1.1 | 2
CC1(C)CC(=O)/C(=C\c2cccc([N+](=O)[O-])c2)C(C)(C)N1 | 9 | 18 | 0.9 | 1 | 100*
O=C(NCCc1ccncc1)Nc1ccc(Cl)c(Cl)c1 | / | / | 1 | 1 | 96*
O=C(NC1=C(Nc2ccc(Cl)cc2)C(=O)c2ccccc2C1=O)c1ccccc1 | 49 | 34 | 0.8 | 0.4 | 78*
Cc1cc(SCC(=O)N/N=C/c2ccc(O)cc2O)c(C)cc1Br | 9 | 9 | 1.1 | 1.1 | 100*
Fc1ccc(C[n+]2csc3ccccc32)cc1 | 95 | 98 | 1.2 | 1.7 | 4
CCC(C)(C)n1nnnc1C(c1ccc2ncccc2c1)N1CCN2CCCC2C1 (stereo unspecified) | 94 | 96 | 1 | 1 | 70*
Cc1cc(NC(=O)CSc2nc3sc(C)c(C)c3c(=O)n2C2CCCC2)no1 | 85 | 89 | 1 | 1 | -4
Cc1nnn(C23CC4CC(CC(CC(=O)Nc5ccc(C)c(Cl)c5)(C4)C2)C3)n1 | 56 | 66 | 0.8 | 0.8 | 95*
COc1cc(CCN2C(=O)c3cccc4cccc(c34)C2=O)c(S(=O)(=O)N2CCC(C)CC2)cc1OC | 83 | 85 | 0.8 | 0.8 | 38
COc1ccc(Cn2nnnc2C(CC(C)C)N2CCN(c3ccccc3)CC2)cc1 (stereo unspecified) | 62 | 66 | 1 | 0.9 | 33
